The values below come from ChEMBL document CHEMBL5260824, “9-Deazapurines as Broad-Spectrum Inhibitors of the ABC Transport Proteins P-Glycoprotein, Multidrug Resistance-Associated Protein 1, and Breast Cancer Resistance Protein” (J Med Chem, 2017).

Data set [1] is described as follows: Reversal of drug resistance in dog MDCK-II-BCRP cells expressing BCRP. Format: functional, cell-based, Canis lupus familiaris. In outline: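 Cells seeded per well (A2780/ADR 8,000; H69AR 20,000; MDCK II BCRP 3,000) with test compound at 1, 10 or 100 µM solutions added before cells. Daunorubicin (P-gp, MRP1) or SN-38 (BCRP) added to final 10 nM–10 µM. 72 h at 37 °C, then MTT viability read at 570 nm. GI50 from variable-slope nonlinear fits, compared with parental lines; three independent experiments in duplicate.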

The nature of data set [2]: Reversal of Daunorubicin resistance in human A2780 ADR cells assessed as Daunorubicin GI50 at 0.1 uM measured for 72 hrs by MTT assay. It is filed as functional. In outline:
(§1)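 Reversal assay: resistant lines (A2780/ADR, H69AR, MDCK II BCRP) and parental lines seeded as for MTT assay with modulator solutions of 1, 10 and 100 µM added (final 0.1, 1, 10 µM) and daunorubicin (P-gp, MRP1) or SN-38 (BCRP) at final 10 nM–10 µM. 72 h, MTT read-out; GI50 by variable-slope fit. Resistance factor = resistant/sensitive GI50; potentiation factor = GI50 without/with modulator.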

A short description of data set [3]: Reversal of SN-38 resistance in dog MDCK-II-BCRP cells assessed as SN-38 GI50 at 0.1 uM measured for 72 hrs by MTT assay. Format: functional. The settings on record: Canis lupus familiaris. In outline: as §1
Data set [4] deals with ATP-dependent translocase ABCB1 (Homo sapiens, UniProt P08183). Briefly: Inhibition of P-gp (unknown origin) incubated for 30 mins by calcein AM analysis. In outline:
(§2)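 A2780/ADR cells (doxorubicin-selected, P-gp overexpressing), about 30,000 per well in Krebs-HEPES buffer pH 7.4, incubated 30 min at 37 °C with compound (100 nM–100 µM added solutions). Calcein AM (3.125 µM solution added) then fluorescence read every 60 s at 37 °C, ex 485/em 520 nm; slope over minutes 5–30 plotted vs log concentration. Cyclosporine A 10 µM = 100% inhibition, buffer = 0%.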

Data set [5] has as its target T1, Broad substrate specificity ATP-binding cassette transporter ABCG2 (Homo sapiens, UniProt Q9UNQ0).
T1 sequence (Q9UNQ0 whole entry): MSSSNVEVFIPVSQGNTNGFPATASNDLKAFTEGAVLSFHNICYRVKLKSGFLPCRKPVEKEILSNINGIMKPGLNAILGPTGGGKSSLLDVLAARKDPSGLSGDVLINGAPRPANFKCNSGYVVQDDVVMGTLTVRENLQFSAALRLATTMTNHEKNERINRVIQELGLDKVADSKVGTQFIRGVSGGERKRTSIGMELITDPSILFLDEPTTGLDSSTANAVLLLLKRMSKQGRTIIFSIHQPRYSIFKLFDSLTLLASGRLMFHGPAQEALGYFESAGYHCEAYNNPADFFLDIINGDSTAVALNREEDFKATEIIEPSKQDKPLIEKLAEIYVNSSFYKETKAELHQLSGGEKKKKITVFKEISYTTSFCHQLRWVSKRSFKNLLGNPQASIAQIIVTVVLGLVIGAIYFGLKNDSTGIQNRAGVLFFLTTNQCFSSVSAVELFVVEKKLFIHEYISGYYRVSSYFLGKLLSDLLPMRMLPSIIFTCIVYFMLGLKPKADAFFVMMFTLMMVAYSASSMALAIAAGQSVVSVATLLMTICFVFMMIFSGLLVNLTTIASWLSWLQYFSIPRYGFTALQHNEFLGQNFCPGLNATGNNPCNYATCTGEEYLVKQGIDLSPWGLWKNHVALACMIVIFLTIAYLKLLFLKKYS
Description: Inhibition of BCRP (unknown origin) expressed in dog MDCK-II cells using pheophorbide A as substrate preincubated for 20 mins followed by substrate addition and measured after 120 mins by flow cytometry analysis. It is filed as cell-based. Put shortly: (§3)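 MDCK II cells transfected with human wild-type BCRP cDNA C-terminally fused to GFP, grown in DMEM/10% FBS. About 45,000 cells per well preincubated 20 min at 37 °C, 5% CO2 with compound (100 nM–100 µM added solutions), then pheophorbide A (5 µM solution added) for 120 min to steady state. Resuspended; flow cytometry, 488 nm excitation, FL3 (≥670 nm); GFP in FL1. Reference inhibitor 24 at 10 µM = 100%.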

The target of another data set is P-gp (ABCB1) (Homo sapiens, UniProt P08183). Description: Inhibition of P-gp (unknown origin) at 10 uM incubated for 30 mins by calcein AM analysis relative to control. The settings on record: probe calcein AM. Put shortly:
as §2

Data set [6] has as its target T2, BCRP (ABCG2) (Homo sapiens, UniProt Q9UNQ0).
T2 sequence (Q9UNQ0 whole entry): T1 sequence (Q9UNQ0 whole entry)
Briefly: Inhibition of BCRP (unknown origin) expressed in dog MDCK-II cells at 10 uM using pheophorbide A as substrate preincubated for 20 mins followed by substrate addition and measured after 120 mins by flow cytometry analysis relative to control. Format: cell-based. The settings on record: probe pheophorbide A. In outline: as §3

The subject of a further data set is A2780. Description: Antiproliferative activity against human A2780 cells assessed as reduction in cell viability measured for 72 hrs bt MTT assay. Format: functional.
A short description of data set [7]: Antiproliferative activity against dog MDCK-II-BCRP cells assessed as reduction in cell viability measured for 72 hrs bt MTT assay. It is filed as functional. The settings on record: Canis lupus familiaris.
The test system of data set [8] is BCRP (ABCG2). Description: Therapeutic index, ratio of GI50 for antiproliferative activity against dog MDCK-II-BCRP cells to IC50 for inhibition of BCRP (unknown origin) expressed in dog MDCK-II cells. It is filed as toxicity, cell-based. In outline:
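Ratio of MTT-assay GI50 to transport-inhibition IC50, both in the resistant line. GI50 comes from 72 h exposure at 37 °C to dilutions up to 1000 µM, with medium as 100% and 10% DMSO as 0% viability. IC50 comes from calcein AM (A2780/ADR), daunorubicin (H69AR) or pheophorbide A (MDCK II BCRP) accumulation.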

The nature of data set [9]: Inhibition of daunorubicin sensitive human A2780 ADR cells expressing P-gp measured for 72 hrs by MTT assay. It is filed as functional. In outline: as §1
The subject of a further data set is H69AR. Briefly: Potentiation factor, ratio of GI50 for daunorubicin resistant human NCI-H69AR cells expressing MRP1 cells to GI50 for reversal of daunorubicin resistance in human NCI-H69AR cells assessed as daunorubicin GI50 at 10 uM (reference value: 1 uM). Format: functional. Put shortly: as §1
The nature of data set [10]: Potentiation factor, ratio of GI50 for SN-38 resistant dog MDCK-II-BCRP cells expressing BCRP cells to GI50 for reversal of SN-38 resistance in dog MDCK-II-BCRP cells assessed as SN-38 GI50 at 0.1 uM (reference value: 1 uM). It is filed as functional, Canis lupus familiaris. Put shortly: as §1
A short description of data set [11]: Sensitization of human A2780 ADR cells expressing P-gp assessed as maximal sensitivity at 10 uM relative to control. Format: functional. In outline: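 Resistant lines were exposed to daunorubicin (A2780/ADR, H69AR) or SN-38 (MDCK II BCRP) over 10 nM–10 µM final, with or without modulator, for 72 h. Viability was read by MTT. Potentiation factor is GI50 without modulator over GI50 with modulator. Maximal sensitization is pf at 10 µM divided by the native resistance factor, in percent.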

P-gp (ABCB1), sequence (P08183 whole entry): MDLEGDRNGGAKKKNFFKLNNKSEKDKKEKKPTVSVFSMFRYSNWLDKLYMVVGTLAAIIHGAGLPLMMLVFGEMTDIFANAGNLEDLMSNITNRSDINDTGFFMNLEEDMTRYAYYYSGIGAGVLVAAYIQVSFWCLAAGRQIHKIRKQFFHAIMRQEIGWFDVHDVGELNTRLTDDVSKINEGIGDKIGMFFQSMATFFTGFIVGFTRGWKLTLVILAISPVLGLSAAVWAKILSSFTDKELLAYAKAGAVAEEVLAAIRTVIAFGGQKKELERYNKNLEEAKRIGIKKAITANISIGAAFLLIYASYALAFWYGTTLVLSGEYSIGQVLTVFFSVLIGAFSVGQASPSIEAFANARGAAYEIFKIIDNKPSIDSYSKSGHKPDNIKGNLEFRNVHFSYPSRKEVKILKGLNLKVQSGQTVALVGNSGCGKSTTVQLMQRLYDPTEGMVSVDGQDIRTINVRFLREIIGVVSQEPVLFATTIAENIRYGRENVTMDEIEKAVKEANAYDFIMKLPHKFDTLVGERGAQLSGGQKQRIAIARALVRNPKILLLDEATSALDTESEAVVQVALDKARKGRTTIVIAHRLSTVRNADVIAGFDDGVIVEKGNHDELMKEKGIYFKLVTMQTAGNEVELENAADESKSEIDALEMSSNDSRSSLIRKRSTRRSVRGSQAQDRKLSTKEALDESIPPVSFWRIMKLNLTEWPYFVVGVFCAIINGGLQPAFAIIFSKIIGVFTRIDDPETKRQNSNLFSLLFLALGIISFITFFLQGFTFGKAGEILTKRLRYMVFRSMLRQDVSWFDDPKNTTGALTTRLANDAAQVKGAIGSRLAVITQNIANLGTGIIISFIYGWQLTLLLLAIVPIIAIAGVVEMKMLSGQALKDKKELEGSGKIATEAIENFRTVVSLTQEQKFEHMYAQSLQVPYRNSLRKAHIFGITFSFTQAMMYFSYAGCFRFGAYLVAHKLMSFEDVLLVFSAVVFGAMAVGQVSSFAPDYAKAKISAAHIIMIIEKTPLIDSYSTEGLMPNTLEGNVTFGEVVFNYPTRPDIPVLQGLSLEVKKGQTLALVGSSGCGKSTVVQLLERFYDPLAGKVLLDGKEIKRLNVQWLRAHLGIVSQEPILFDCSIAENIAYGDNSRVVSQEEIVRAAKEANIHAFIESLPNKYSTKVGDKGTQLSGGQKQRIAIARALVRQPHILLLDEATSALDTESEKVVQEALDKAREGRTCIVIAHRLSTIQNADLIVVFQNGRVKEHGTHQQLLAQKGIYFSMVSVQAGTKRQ
ATP-dependent translocase ABCB1, sequence (P08183 whole entry): as above

`N#Cc1cn(CCCc2ccccc2)c2c(N3CCN(CCc4c[nH]c5ccccc45)CC3)ncnc12`: the EC50 in [1] was 478 nM. Besides, the GI50 turned out to be 286 nM in data set [2]; 916 nM in data set [3]; 6360 nM in the data set with A2780; 23200 nM in data set [7]; 10 nM in data set [9]. Besides, the half-maximal inhibitory concentration (IC50) in data set [4] was 1460 nM; in [5] it was 1690 nM. In addition, the inhibition at 0.5 h, 10 µM at P-gp (ABCB1) was above 25%. At BCRP (ABCG2) [6], this molecule registered an inhibition at 2 h, 10 µM above 25%. The selectivity ratio with BCRP (ABCG2) [8] was found to be 14. Moreover, the PF with H69AR was determined as 8.6; in [10], 1.9. In addition, the Activity in data set [11] turned out to be 24%.
